{
  "source": "the EternaBench riboswitch data",
  "test_system": "MS2 coat protein",
  "test": "apparent Kd, MS2 coat protein; higher = weaker binding; RNA-MaP array; FMN 200 µM where present",
  "in_short": "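SNAP-549-labelled MS2 coat protein, doubled from 0.7 or 1.5 nM to 3 µM, was titrated over designs transcribed by stalled E. coli RNA polymerase on Illumina sequencing-chip clusters. Titrations were run without and then with constant ligand in 100 mM Tris-HCl pH 7.5, 80 mM KCl, 4 mM MgCl2, BSA, DTT, yeast tRNA and Tween-20. The apparent Kd is the median of filtered per-cluster fits to green signal normalised to red-channel RNA signal and control-cluster median Fmax.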",
  "key": {"[1]": {"conditions": "designed as: ON switch for flavin mononucleotide, no ligand"}, "[2]": {"conditions": "ligand present: flavin mononucleotide, designed as: ON switch for flavin mononucleotide"}, "[3]": {"conditions": "designed as: OFF switch for flavin mononucleotide, no ligand"}, "[4]": {"conditions": "ligand present: flavin mononucleotide, designed as: OFF switch for flavin mononucleotide"}},
  "data": [
    {"sequence": "GUGGUCAGACAUGAGGAUCACCCAUGUGGAAUAAAUAACAGACAGGAUAUCAAAUAUAGGAUAUAUGAGAAGGGUCGAUUGGUG", "values": [
      {"measurement": "apparent Kd", "setting": "[1]", "result": 99.5, "unit": "nM"},
      {"measurement": "apparent Kd", "setting": "[2]", "result": 84.3, "unit": "nM"}
    ]},
    {"sequence": "UGAGCGACCACAGGAUAUGCUUGAGAAGACCGAGCAGAAGGGUGGAAGAGCGUGCAGUGACAUGAGGAUCACCCAUGUGGUUGG", "values": [
      {"measurement": "apparent Kd", "setting": "[1]", "result": 173, "unit": "nM"},
      {"measurement": "apparent Kd", "setting": "[2]", "result": 170, "unit": "nM"}
    ]},
    {"sequence": "AACUAAGUAUUAAUGGUGUCUGACAGAAGGCAAUAGAAUGAGACCGACAUGAGGAUCACCCAUGUUGAGGAUAUGUCUAGCUAC", "values": [
      {"measurement": "apparent Kd", "setting": "[3]", "result": 6.33, "unit": "nM"},
      {"measurement": "apparent Kd", "setting": "[4]", "result": 7.27, "unit": "nM"}
    ]},
    {"sequence": "GCUAGGAAUGUCAGGAUAUGCAGAACCUUGGUUCUGCAGAAGGGACAUGAGGAUCACCCAUGUGCUAACCUAGC", "values": [
      {"measurement": "apparent Kd", "setting": "[3]", "result": 29.6, "unit": "nM"},
      {"measurement": "apparent Kd", "setting": "[4]", "result": 113, "unit": "nM"}
    ]},
    {"sequence": "GUGCUUAUCGAAGGAUAUGGUUACAUGAGGAUCACCCAUGUUAUGCUUGGUUACUUGUUUAGUUUCCAGAAGGUCGAUUAGUUG", "values": [
      {"measurement": "apparent Kd", "setting": "[3]", "result": 75.5, "unit": "nM"},
      {"measurement": "apparent Kd", "setting": "[4]", "result": 170, "unit": "nM"}
    ]},
    {"sequence": "CACGCCUAGGAGAAGGGCCCACUAUAGGGUAAAUGCUGUUCUCACAUGAGGAUCACCCAUGUGCGGCAGGAUAUCCACGCGUAA", "values": [
      {"measurement": "apparent Kd", "setting": "[3]", "result": 7.28, "unit": "nM"},
      {"measurement": "apparent Kd", "setting": "[4]", "result": 34.6, "unit": "nM"}
    ]},
    {"sequence": "GUCACACACUGCUCCGUGUCUGACAUGAGGAUCACCCAUGUGAGAAGGUAGCGUCGAAGCAACGUUAAGGAUAUCACGUGCAGU", "values": [
      {"measurement": "apparent Kd", "setting": "[3]", "result": 6.68, "unit": "nM"},
      {"measurement": "apparent Kd", "setting": "[4]", "result": 8.39, "unit": "nM"}
    ]},
    {"sequence": "GUCAGCUCGUGAGGAUAUACUUCACUGCUUCGGCAGUGUAUUAAGAUCACAUGAGGAUCACCCAUGUAGAAGGCACGAGCUGAU", "values": [
      {"measurement": "apparent Kd", "setting": "[3]", "result": 22.8, "unit": "nM"},
      {"measurement": "apparent Kd", "setting": "[4]", "result": 182, "unit": "nM"}
    ]},
    {"sequence": "ACACAUGAGGAUCACCCAUGUACGCGCUGACAGGAGGUCUCACAGGAUAUAUGUGGUGAUGCUACAUAGAAGGGUGAUACCGCG", "values": [
      {"measurement": "apparent Kd", "setting": "[1]", "result": 233, "unit": "nM"},
      {"measurement": "apparent Kd", "setting": "[2]", "result": 49.5, "unit": "nM"}
    ]},
    {"sequence": "UGACCCAUGACAUGAGAUGACAUGAGGAUCACCCAUGUGUACAAGGAUAUGUUGGUCAAAGGUCGGCAGAAGGUGUAAUGGGAU", "values": [
      {"measurement": "apparent Kd", "setting": "[3]", "result": 59.8, "unit": "nM"},
      {"measurement": "apparent Kd", "setting": "[4]", "result": 146, "unit": "nM"}
    ]},
    {"sequence": "UUAAUGAAGUAAGGAUAUACAUGAGGAUUUCUCGUAGAAGGUACUAUACAUGAGGAUCACCCAUGUGCCGGUCAGAAGACUGGA", "values": [
      {"measurement": "apparent Kd", "setting": "[1]", "result": 433, "unit": "nM"},
      {"measurement": "apparent Kd", "setting": "[2]", "result": 274, "unit": "nM"}
    ]},
    {"sequence": "UGAUCGAGAGAUCUUAGAUUCUGGUAGGAUAUACAUUAUGUAUUAUAUACAUGAGGAUCACCCAUGUAGAAGGACUAGAGUCUA", "values": [
      {"measurement": "apparent Kd", "setting": "[3]", "result": 6.7, "unit": "nM"},
      {"measurement": "apparent Kd", "setting": "[4]", "result": 11.8, "unit": "nM"}
    ]},
    {"sequence": "CCAUGUUAGCAGGAUAUGCUAUUAAUCUUUUAUGCAGAAGGGCUUACAUGAGGAUCACCCAUGUAUUAAGUCUU", "values": [
      {"measurement": "apparent Kd", "setting": "[3]", "result": 11.3, "unit": "nM"},
      {"measurement": "apparent Kd", "setting": "[4]", "result": 19.5, "unit": "nM"}
    ]},
    {"sequence": "GGAAUGUCGGGAGGAUAUCCAAAUGUAUACAUAGGAGAAGGCCCGCACAUGAGGAUCACCCAUGUAAUAACGCGUGGCAUCUAC", "values": [
      {"measurement": "apparent Kd", "setting": "[3]", "result": 81.3, "unit": "nM"},
      {"measurement": "apparent Kd", "setting": "[4]", "result": 169, "unit": "nM"}
    ]},
    {"sequence": "UUUGUAAUGUCAGGAUAUAUAAUAAGUCAUACAGUAGAAGGGAUAAUAAUACUCAUGUACAUGAGGAUCACCCAUGUUAAAUAU", "values": [
      {"measurement": "apparent Kd", "setting": "[1]", "result": 98.8, "unit": "nM"},
      {"measurement": "apparent Kd", "setting": "[2]", "result": 52.4, "unit": "nM"}
    ]},
    {"sequence": "GUACUGUAGUGAGGAUAUACGAGAUCGAUAGAUCGGCGAUCCAAUUAUACAUGAGGAUCACCCAUGUAGAAGGCACUUCAGUAC", "values": [
      {"measurement": "apparent Kd", "setting": "[3]", "result": 8.75, "unit": "nM"},
      {"measurement": "apparent Kd", "setting": "[4]", "result": 55.8, "unit": "nM"}
    ]},
    {"sequence": "UUUUACGUAGGAUAUACAUUUUUUUUAUUAUUUUCAUUAUUACAUGAGGAUCACCCAUGUAGAAGGACGAUUUU", "values": [
      {"measurement": "apparent Kd", "setting": "[3]", "result": 22.8, "unit": "nM"},
      {"measurement": "apparent Kd", "setting": "[4]", "result": 22, "unit": "nM"}
    ]},
    {"sequence": "AAACACGGACAUGAGGAUCACCCAUGUGGCGAAAGCCUUGGAAGAAGGCCGUAUGCAAAGCAUACGGAGGAUAUUCAUACCGUG", "values": [
      {"measurement": "apparent Kd", "setting": "[1]", "result": 15.6, "unit": "nM"},
      {"measurement": "apparent Kd", "setting": "[2]", "result": 5.85, "unit": "nM"}
    ]},
    {"sequence": "UGGUACUAGGGAGGAUAUGGGAAGAUACAUGAGGAUCACCCAUGUUUAAGAAUGCCGAGAGGCAACUAGAAGGCCCUAGUACUU", "values": [
      {"measurement": "apparent Kd", "setting": "[1]", "result": 448, "unit": "nM"},
      {"measurement": "apparent Kd", "setting": "[2]", "result": 20.2, "unit": "nM"}
    ]},
    {"sequence": "GCACUGGAUGUAGGAUAUCAGGACGAUAAGUCCUGAGAAGGACAUGAGGAUCACCCAUGUAAUAACUCCCAGUGCUAUAAUAUA", "values": [
      {"measurement": "apparent Kd", "setting": "[3]", "result": 16.4, "unit": "nM"},
      {"measurement": "apparent Kd", "setting": "[4]", "result": 20.1, "unit": "nM"}
    ]},
    {"sequence": "GCGUUGAACGAGAAGGCCAAUACAUGAGGAUCACCCAUGUUAAGAUGUUUUGGAGGAUAUCGAUCGUCGUCUCAUGAGCAACGC", "values": [
      {"measurement": "apparent Kd", "setting": "[3]", "result": 5.3, "unit": "nM"},
      {"measurement": "apparent Kd", "setting": "[4]", "result": 6.24, "unit": "nM"}
    ]},
    {"sequence": "AAUAAACUCACAGGAUAUAGCAUAAGUCGCGUGAACUUACAGGCGACUAUGCUAGAAGGGUGACCACAUGAGGAUCACCCAUGU", "values": [
      {"measurement": "apparent Kd", "setting": "[1]", "result": 805, "unit": "nM"},
      {"measurement": "apparent Kd", "setting": "[2]", "result": 158, "unit": "nM"}
    ]},
    {"sequence": "GCGAAGGGAGGAUAUCCGCGCGCGCACAUGAGGAUCACCCAUGUGCGCGCGCGCGCGCGCGGAGAAGGCCCGGUGC", "values": [
      {"measurement": "apparent Kd", "setting": "[3]", "result": 16.4, "unit": "nM"},
      {"measurement": "apparent Kd", "setting": "[4]", "result": 13.4, "unit": "nM"}
    ]},
    {"sequence": "CCUCGACAUGAGGAUCACCCAUGUCAGGAUAUUGUGUUUUUGGUUUUUUACCUUUAGGCAAGAAGGGAUGUGUG", "values": [
      {"measurement": "apparent Kd", "setting": "[3]", "result": 16, "unit": "nM"},
      {"measurement": "apparent Kd", "setting": "[4]", "result": 21.4, "unit": "nM"}
    ]},
    {"sequence": "GUUUUUUGUCAUGUACAUGAGGAACAUGAGGAUCACCCAUGUAGAAGGAAUUUUUUUAAGUUUAGUUAGGAUAUACAUAUAUUG", "values": [
      {"measurement": "apparent Kd", "setting": "[3]", "result": 50.6, "unit": "nM"},
      {"measurement": "apparent Kd", "setting": "[4]", "result": 31.9, "unit": "nM"}
    ]},
    {"sequence": "UAAACGUUCUAGAAGGUGCUUUUGUUAAACAAGCAAGGAUAUAGACAUGAGGAUCACCCAUGUCUUUGAGACAUCGACAUACUU", "values": [
      {"measurement": "apparent Kd", "setting": "[3]", "result": 8.41, "unit": "nM"},
      {"measurement": "apparent Kd", "setting": "[4]", "result": 9.14, "unit": "nM"}
    ]},
    {"sequence": "AUUUUGUGAGGAUAUGUGGCUUCGAUCGUAAAAUCGAGGCUACAGAAGGCACAUGAGGAUCACCCAUGUUCCUA", "values": [
      {"measurement": "apparent Kd", "setting": "[3]", "result": 19, "unit": "nM"},
      {"measurement": "apparent Kd", "setting": "[4]", "result": 205, "unit": "nM"}
    ]},
    {"sequence": "ACAUACAUUCGAGGAUAUCGGUGAUUAAUUUUACGAGAAGGCGAUAUAAGAUAUAAUAUUUUAGACAUGAGGAUCACCCAUGUA", "values": [
      {"measurement": "apparent Kd", "setting": "[1]", "result": 25.5, "unit": "nM"},
      {"measurement": "apparent Kd", "setting": "[2]", "result": 22.9, "unit": "nM"}
    ]}
  ]
}
